Reference: ChEMBL document CHEMBL1146219, “Synthesis and evaluation of novel radioiodinated benzamides for malignant melanoma” (J Med Chem, 2007)

Key:
Conditions in all cases: in vivo
Brain [1] = assay: Biodistribution in brain of B16F0 tumor bearing C57BL/6J mouse at 0.37-0.74 MBq, iv after 6 hrs; assay type: ADME, organism-based
Outline: (§1)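 Female C57BL/6J mice (15-18 g) were given B16F0 cells subcutaneously in the left flank (0.1 mL of 3 × 10⁶ viable cells/mL in Ca²⁺/Mg²⁺-free PBS) at 6-7 weeks and used after ten days. [¹²³I]benzamide (0.37-0.74 MBq, 100 µL, saline) was injected via the tail vein. Groups of n = 5 were killed by CO₂ and cervical dislocation. Organs were weighed and γ-counted, and the carcass was counted too.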

[2] = Biodistribution in melanoma of B16F0 tumor bearing C57BL/6J mouse at 0.37-0.74 MBq, iv after 48 hrs; assay type: ADME, organism-based, B16-F0; outline: as §1
Heart [3] = assay: Biodistribution in heart of B16F0 tumor bearing C57BL/6J mouse at 0.37-0.74 MBq, iv after 24 hrs; assay type: ADME, organism-based; outline: as §1
Lung [4] = assay: Biodistribution in lung of B16F0 tumor bearing C57BL/6J mouse at 0.37-0.74 MBq, iv after 3 hrs; assay type: ADME, organism-based; outline: as §1
Kidney [5] = assay: Biodistribution in kidney of B16F0 tumor bearing C57BL/6J mouse at 0.37-0.74 MBq, iv after 1 hr in presence of haloperidol; assay type: ADME, organism-based
Outline: (§2)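 Haloperidol blocking in B16F0-bearing C57BL/6J mice: 1 mg/kg haloperidol was given iv 5 min before the iv [¹²³I]benzamide (0.37-0.74 MBq). Groups of n = 5 were killed at 1 or 24 h. Tissues were weighed and γ-counted as in the biodistribution study and compared with untreated controls by one-way ANOVA, with p < 0.01 taken as significant.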

[6] = Biodistribution in melanoma of B16F0 tumor bearing C57BL/6J mouse at 0.37-0.74 MBq, iv after 1 hr; assay type: ADME, organism-based, B16-F0; outline: as §1
Lung [7] = assay: Biodistribution in lung of B16F0 tumor bearing C57BL/6J mouse at 0.37-0.74 MBq, iv after 24 hrs; assay type: ADME, organism-based; outline: as §1
Blood [8] = assay: Biodistribution in blood of B16F0 tumor bearing C57BL/6J mouse at 0.37-0.74 MBq, iv after 24 hrs in presence of haloperidol; assay type: ADME, organism-based
Blood [9] = assay: Biodistribution in blood of B16F0 tumor bearing C57BL/6J mouse at 0.37-0.74 MBq, iv after 6 hrs; assay type: ADME, organism-based; outline: as §1
Heart [10] = assay: Biodistribution in heart of B16F0 tumor bearing C57BL/6J mouse at 0.37-0.74 MBq, iv after 6 hrs; assay type: ADME, organism-based; outline: as §1
Liver [11] = assay: Biodistribution in liver of B16F0 tumor bearing C57BL/6J mouse at 0.37-0.74 MBq, iv after 3 hrs; assay type: ADME, organism-based; outline: as §1
Blood [12] = assay: Biodistribution in blood of B16F0 tumor bearing C57BL/6J mouse at 0.37-0.74 MBq, iv after 1 hr in presence of haloperidol; assay type: ADME, organism-based
Kidney [13] = assay: Biodistribution in kidney of B16F0 tumor bearing C57BL/6J mouse at 0.37-0.74 MBq, iv after 1 hr; assay type: ADME, organism-based; outline: as §1
Kidney [14] = assay: Biodistribution in kidney of B16F0 tumor bearing C57BL/6J mouse at 0.37-0.74 MBq, iv after 24 hrs in presence of haloperidol; assay type: ADME, organism-based; outline: as §2
Brain [15] = assay: Biodistribution in brain of B16F0 tumor bearing C57BL/6J mouse at 0.37-0.74 MBq, iv after 1 hr in presence of haloperidol; assay type: ADME, organism-based
[16] = Biodistribution in tumor of B16F0 tumor bearing C57BL/6J mouse at 0.37-0.74 MBq, iv after 24 hrs in presence of haloperidol; assay type: ADME, organism-based, B16-F0
Outline: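 B16F0 tumor-bearing C57BL/6J mice, groups of n = 5, given haloperidol 1 mg/kg i.v. 5 min before the i.v. [¹²³I]tracer (0.37-0.74 MBq). Killed at 1 or 24 h. Tissues γ-counted as for biodistribution and compared with untreated controls by one-way ANOVA, significance p < 0.01.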

Lung [17] = assay: Biodistribution in lung of B16F0 tumor bearing C57BL/6J mouse at 0.37-0.74 MBq, iv after 1 hr in presence of haloperidol; assay type: ADME, organism-based; outline: as §2
Brain [18] = assay: Biodistribution in brain of B16F0 tumor bearing C57BL/6J mouse at 0.37-0.74 MBq, iv after 24 hrs in presence of haloperidol; assay type: ADME, organism-based
Liver [19] = assay: Biodistribution in liver of B16F0 tumor bearing C57BL/6J mouse at 0.37-0.74 MBq, iv after 24 hrs in presence of haloperidol; assay type: ADME, organism-based; outline: as §2
Lung [20] = assay: Biodistribution in lung of B16F0 tumor bearing C57BL/6J mouse at 0.37-0.74 MBq, iv after 6 hrs; assay type: ADME, organism-based; outline: as §1
Brain [21] = assay: Biodistribution in brain of B16F0 tumor bearing C57BL/6J mouse at 0.37-0.74 MBq, iv after 1 hr; assay type: ADME, organism-based; outline: as §1

Q: What does the source list for `CCCCN(C)CCCCNC(=O)c1cc([123I])c(NC(C)=O)cc1OC`?
A: Drug uptake (Brain [1]): 0.03 % ID/g; Drug uptake [2]: 4.6 % ID/g; Drug uptake (Heart [3]): 0.12 % ID/g; Drug uptake (Lung [4]): 0.95 % ID/g; Drug uptake (Kidney [5]): 17.3 % ID/g; Drug uptake [6]: 5.6 % ID/g; Drug uptake (Lung [7]): 0.1 % ID/g; Drug uptake (Blood [8]): 0.02 % ID/g; Drug uptake (Blood [9]): 0.71 % ID/g; Drug uptake (Heart [10]): 0.54 % ID/g; Drug uptake (Liver [11]): 5 % ID/g; Drug uptake (Blood [12]): 1.15 % ID/g; Drug uptake (Kidney [13]): 21.6 % ID/g; Drug uptake (Kidney [14]): 0.03 % ID/g; Drug uptake (Brain [15]): 0.06 % ID/g; Drug uptake [16]: 4.5 % ID/g; Drug uptake (Lung [17]): 1.54 % ID/g; Drug uptake (Brain [18]): 0.002 % ID/g; Drug uptake (Liver [19]): 0.3 % ID/g; Drug uptake (Lung [20]): 0.56 % ID/g; Drug uptake (Brain [21]): 0.07 % ID/g
